Published values from different studies.
Protocols differ between the studies behind these lines.
Target: Glycogen synthase kinase-3 beta (GSK3B, Homo sapiens, UniProt P49841)

FC(F)(F)Oc1cccc(-c2cnc3ccc(-c4ccncc4)nn23)c1  activity vs control (enzyme activity; inhibitor; radiometric; 1 µM): 88%
N#C[C@@H]1C[C@@H]2C[C@@H]2N1C(=O)[C@@H](N)C12CC3CC(CC(O)(C3)C1)C2  inhibition (enzyme activity; inhibitor; ADP detection; 100 µM): 8.2%
C[C@@H]1CN(c2cc(-c3nn(C)c4ccc(OC5(C)CC5)cc34)ncn2)C[C@H](C)O1  remaining binding (cell-free assay; competition with immobilised ligand; 1 µM): 91%
CC(C)c1ccc(NC(=O)c2cccs2)c(-c2nc3ccccc3[nH]c2=O)c1  activity vs control (enzyme activity; inhibitor; 1 µM): 128%
CCN(CC)CCNC(=O)c1c(C)[nH]c(/C=C2\C(=O)Nc3ccc(Cl)cc32)c1C  remaining activity (enzyme activity; inhibitor; 0.5 µM): 93.1%
CC(C)(C)c1nc2c(s1)c1nc(N)ncc1c1ccc(NS(=O)(=O)c3c(F)cccc3F)c(F)c12  remaining activity (enzyme activity; inhibitor; radiometric; 1 µM): 91%
CS(=O)(=O)c1cc(C2(NC(=O)c3cncc4c3cnn4-c3ccc(F)cc3)CC2)ccn1  remaining binding (cell-free assay; competition with immobilised ligand; 1 µM): 85%
COc1ccc(COc2ccc(Cc3cnc(N)nc3N)cc2OC)cc1  remaining signal (cell-free assay; 0.5 µM): 97.8%
CCC(=O)N[C@H]1CC[C@@H](C(=O)N(C)c2ccc(-c3nc4ccccc4o3)cc2)C1  remaining binding (cell-free assay; competition with immobilised ligand; 1 µM): 81%
Cc1ccc(NC(=O)c2ccc(C)c(C(F)(F)F)c2)cc1C#Cc1nn(C2CCC(O)CC2)c2ncnc(N)c12 (stereo not drawn)  remaining signal (cell-free assay; 10 µM): 26%
Fc1ccc([C@@H]2CCNC[C@H]2COc2ccc3c(c2)OCO3)cc1  inhibition (enzyme activity; inhibitor; ADP detection; 100 µM): 0.9%
Cn1sc(=O)n(Cc2ccccc2)c1=O  remaining signal (cell-free assay; 0.5 µM): 114%
C[C@@H]1CN(c2cc(-c3n[nH]c4ccc(OC5(C)CC5)cc34)ncn2)C[C@H](C)O1  remaining binding (cell-free assay; competition with immobilised ligand; 0.1 µM): 90%
COc1cc(Nc2cnc(C#N)c(O[C@H](C)CN(C)C)n2)ncc1-c1cnn(C)c1  remaining activity (enzyme activity; inhibitor; radiometric; 10 µM): 52%
Nc1ncnc2c1ncn2[C@@H]1O[C@H](COP(=O)(O)OP(=O)(O)OP(=O)(O)O)[C@@H](O)[C@H]1O  Km (enzyme activity; substrate; radiometric): 9.3 µM
O=C1c2ccccc2-c2n[nH]c3cccc1c23  activity vs control (enzyme activity; inhibitor; 0.5 µM): 86.8%
Cc1cnc(NC2CCOCC2)nc1-n1cnc(C(=O)NC(CN)c2cc(F)cc(Cl)c2)c1 (stereo not drawn)  remaining activity (enzyme activity; inhibitor; radiometric; 1 µM): 7%
O=c1cc(-c2cccc3c2Sc2ccccc2S3)oc(N2CCOCC2)c1  remaining activity (enzyme activity; inhibitor; 0.5 µM): 98.7%
Nc1ncnc2occ(-c3ccc(NC(=O)Nc4cc(C(F)(F)F)ccc4F)cc3)c12  remaining activity (enzyme activity; inhibitor; 20 µM): 57%
Cc1cc(NS(=O)(=O)c2ccc(N)cc2)nc(C)n1  inhibition (enzyme activity; inhibitor; ADP detection; 100 µM): 11.7%
COc1ccc(CNC(=O)Nc2ncc([N+](=O)[O-])s2)cc1  remaining signal (cell-free assay; 0.5 µM): 40.2%
Cc1sc(C(=O)NC2COC2)cc1-n1cc(NC(=O)Nc2c(F)cccc2Cl)cn1  remaining activity (enzyme activity; inhibitor; 10 µM): 94.9%
Cc1cc(NC(=O)c2cccc3cc(-c4cccc5[nH]nc(N)c45)ccc23)ccc1F  activity vs control (enzyme activity; inhibitor; 0.1 µM): 85%
OCc1ccccn1  inhibition (enzyme activity; inhibitor; ADP detection; 100 µM): 4.4%
COc1cc(Cl)c(C(=O)N[C@@H](CN[C@H]2CC[C@@H](N)CC2)Cc2ccc(C#N)cc2)cc1-c1ccc(CN[C@H](C)c2ccc(C)cc2)o1  remaining activity (enzyme activity; inhibitor; 1 µM): 101%
COc1cc(-c2coc3cc(O)c(OC)c(O)c3c2=O)cc(O)c1OC  inhibition (enzyme activity; inhibitor; ADP detection; 100 µM): 29%
Nc1[nH]nc2nc3ccccc3nc12  remaining activity (enzyme activity; inhibitor; 0.5 µM): 99.7%
Cc1cnc(C(=O)NCCc2ccc(S(=O)(=O)NC(=O)NC3CCCCC3)cc2)cn1  inhibition (enzyme activity; inhibitor; ADP detection; 100 µM): 45.4%
CN(C)c1ncnc(-c2ccc3nc(Nc4cc(CN5CCN(C(=O)CC(F)(F)F)CC5)ccn4)[nH]c3c2)c1Cl  remaining binding (cell-free assay; competition with immobilised ligand; 1 µM): 100%
CC(C)n1cnc2c(Nc3cccc(Cl)c3)nc(NCCO)nc21  remaining signal (cell-free assay; 0.5 µM): 96%
Cc1cc(-n2nc(Cc3cc(F)cc(C(F)(F)F)c3)nc2C)ccc1C(N)=O  remaining binding (cell-free assay; competition with immobilised ligand; 1 µM): 98%
COc1ccc([C@H]2COc3c(ccc(O)c3OC)C2)c(OC)c1O  inhibition (enzyme activity; inhibitor; ADP detection; 100 µM): 15.7%
CN1CCN(c2cnc3c(C4CCN(C(=O)c5ccc(OC(F)(F)F)cc5N)CC4)ncnc3c2)CC1  remaining binding (cell-free assay; competition with immobilised ligand; 1 µM): 100%
CN1CCOC(c2ccccc2)c2ccccc2C1 (stereo not drawn)  inhibition (enzyme activity; inhibitor; ADP detection; 100 µM): 12.9%
Cc1nc(C2CCN(C(=O)c3ccc(OC(F)(F)F)cc3N)CC2)c2ncc(N3CCN(C)CC3)cc2n1  remaining binding (cell-free assay; competition with immobilised ligand; 1 µM): 100%
Oc1cccc(-c2nc(N3CCOCC3)c3oc4ncccc4c3n2)c1  remaining activity (enzyme activity; inhibitor; 10 µM): 48%
